Broadly, the AUC(0-t) is exposure summed from dosing to a finite time, without extrapolation to infinity. For orientation: Tmax means the time at which the peak concentration occurs. Usually half-life stands for the time in which the quantity being followed falls by half. What is called Cmax is the maximum level reached in the sampled fluid or tissue. The pKa is the pH at which an ionisable group is half protonated. By logP is commonly meant a log measure of how a compound divides between an organic and an aqueous phase. The term fraction unbound denotes the share of the substance not bound to proteins or other matrix. Read a high fraction unbound as weak binding.

The values below come from ChEMBL document CHEMBL3526104 (Drug Metab Dispos, 2011).

A short description of data set [1]: AUC (0 to t) in healthy human at 100 mg, po administered as single dose. Format: ADME, organism-based. Further details: dosed compound name Casopitant. The settings on record: plasma.
Data set [2] in a line: Tmax in healthy human at 100 mg, po administered as single dose on day 4 and cotreated with ketoconazole at 400 mg, po qd on day 1 to 7. Format: ADME, organism-based. Also on record: dosed compound name Casopitant. The settings on record: in vivo.
For data set [3], the target named is T1, Cytochrome P450 3A4 (Homo sapiens, UniProt P08684). The experiment in a line: Drug metabolism assessed as human recombinant CYP3A4-mediated GSK525060 formation at 10 uM after 30 mins by HPLC-MS/MS method. Format: ADME. The conditions noted are these: recombinant enzyme, 0.5 h. In outline:
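Recombinant human CYP3A4 in 50 mM phosphate buffer, pH 7.4, with an NADPH-generating system. […] GSK525060 formation quantified by HPLC-MS/MS.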

The nature of data set [4]: Tmax in healthy human at 150 mg, po administered as single dose on day 8 and cotreated with rifampin at 600 mg, po qd on day 1 to 9. Type of data set: ADME, organism-based. Also on record: dosed compound name Casopitant. The conditions noted are these: in vivo.
Data set [5] is described as follows: Half life in healthy human at 150 mg, po administered as single dose. Format: ADME, organism-based. Also on record: dosed compound name Casopitant. The conditions noted are these: in vivo.
Data set [6] can be described thus: AUC (0 to t) in healthy human at 150 mg, po administered as single dose. Type of data set: ADME, organism-based. Also on record: dosed compound name Casopitant. The settings on record: plasma.
Data set [7] can be described thus: Cmax in healthy human at 150 mg, po administered as single dose on day 8 and cotreated with rifampin at 600 mg, po qd on day 1 to 9. Type of data set: ADME, organism-based. The settings on record: in vivo.
Data set [8] can be described thus: Volume of distribution at steady state in human. The settings on record: in vivo, read-out: Vdss. Type of data set: ADME, organism-based. Also on record: dosed compound name Casopitant.
Data set [9] is described as follows: Cmax in healthy human at 100 mg, po administered as single dose on day 4 and cotreated with ketoconazole at 400 mg, po qd on day 1 to 7. Type of data set: ADME, organism-based. The conditions noted are these: in vivo.
The nature of data set [10]: Tmax in healthy human at 100 mg, po administered as single dose. The conditions noted are these: in vivo. Format: ADME, organism-based. Further details: dosed compound name Casopitant.
A short description of data set [11]: Dissociation constant, pKa of the compound. Type of data set: physicochemical.
Data set [12] in a line: AUC (0 to t) in healthy human at 100 mg, po administered as single dose on day 4 and cotreated with ketoconazole at 400 mg, po qd on day 1 to 7. Format: ADME, organism-based. Also on record: dosed compound name Casopitant. The settings on record: plasma.
Data set [13] in a line: Tmax in healthy human at 150 mg, po administered as single dose. Type of data set: ADME, organism-based. Further details: dosed compound name Casopitant. The settings on record: in vivo.
Data set [14] can be described thus: Lipophilicity, log P of the compound. Format: physicochemical. The conditions noted are these: octanol/water.
The test system of data set [15] is Homo sapiens. Description: Cmax in healthy human assessed as fold change at 150 mg, po in presence of 600 mg rifampin. The conditions noted are these: in vivo. Format: ADME, organism-based. Also on record: dosed compound name Casopitant. In short, it runs like this: (§1)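 Open-label study, 12 healthy subjects: single oral 150 mg dose alone on Day 1, then with oral rifampin 600 mg once daily (study Days 9-17), co-dosed on Day 16. Plasma parent drug measured by validated HPLC-MS/MS at selected time points; fold change from geometric means of AUC(0-t) and Cmax, 90% CI.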

The nature of data set [16]: AUC (0 to t) in healthy human at 150 mg, po administered as single dose on day 8 and cotreated with rifampin at 600 mg, po qd on day 1 to 9. Further details: dosed compound name Casopitant. The settings on record: plasma. Type of data set: ADME, organism-based.
The nature of data set [17]: Unbound fraction in human gut. Type of data set: ADME, tissue-based. Also on record: dosed compound name Casopitant.
Data set [18] can be described thus: Unbound fraction in human plasma. Format: ADME, cell-free.
The test system of data set [19] is Liver microsome. The experiment in a line: Intrinsic clearance in human liver microsomes assessed per mg protein. Type of data set: ADME. In outline: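 CLint derived from Km and Vmax of GSK525060 formation in human liver microsomes. […] Metabolite measured by HPLC-MS/MS; Michaelis-Menten fit by non-linear regression.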
Background: Liver microsomes are vesicles of endoplasmic reticulum, rich in cytochrome P450 enzymes.

The target of data set [20] is T1, Cytochrome P450 3A4. Description: Drug metabolism in human liver microsomes assessed as CYP3A4-mediated GSK525060 formation at 5 to 20 uM up to 30 mins by HPLC-MS/MS method. Type of data set: ADME. The settings on record: 0.5 h. In short, it runs like this: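 Pooled human liver microsomes in 50 mM phosphate buffer, pH 7.4, with an NADPH-generating system. […] GSK525060 measured by HPLC-MS/MS.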

Data set [21] addresses CYP3A4 (Homo sapiens, UniProt P08684). The experiment in a line: Metabolism dependent inactivation of CYP3A4 in human liver microsomes pretreated with compound in presence of midazolam substrate and NADPH by HPLC-MS/MS method relative to untreated control. The settings on record: probe midazolam.
Data set [22] deals with Homo sapiens. Description: AUC in healthy human assessed as fold change at 100 mg, po in presence of 400 mg ketoconazole. Type of data set: ADME, organism-based, Plasma. Also on record: dosed compound name Casopitant. The conditions noted are these: in vivo. In short, it runs like this:
(§2)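 Open-label study, healthy subjects (n=12 enrolled; 13 per treatment in table): single oral 100 mg dose given alone on Day 1, then with oral ketoconazole 400 mg once daily for 7 days, co-dosed on Day 4 of ketoconazole. Plasma parent drug measured by validated HPLC-MS/MS at selected time points; ratios from geometric means of AUC(0-t) and Cmax, 90% CI.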

Data set [23] in a line: Half life in healthy human at 150 mg, po administered as single dose on day 8 and cotreated with rifampin at 600 mg, po qd on day 1 to 9. Type of data set: ADME, organism-based. Also on record: dosed compound name Casopitant. The conditions noted are these: in vivo.
The nature of data set [24]: Cmax in healthy human at 100 mg, po administered as single dose. Format: ADME, organism-based. The conditions noted are these: in vivo.
Data set [25] can be described thus: Cmax in healthy human at 150 mg, po administered as single dose. Format: ADME, organism-based. The settings on record: in vivo.
In data set [26] the test system is Homo sapiens. The experiment in a line: AUC in healthy human assessed as fold change at 150 mg, po in presence of 600 mg rifampin. The settings on record: in vivo. Further details: dosed compound name Casopitant. Type of data set: ADME, organism-based, Plasma. In short, it runs like this: as §1
In data set [27] the test system is Homo sapiens. Description: Cmax in healthy human assessed as fold change at 100 mg, po in presence of 400 mg ketoconazole. The settings on record: in vivo. Further details: dosed compound name Casopitant. Format: ADME, organism-based. In short, it runs like this:
as §2

In data set [28] the target is T1, Cytochrome P450 3A4. Description: Fraction of drug metabolized assessed as human CYP3A4-mediated drug metabolism. Format: ADME. The settings on record: recombinant enzyme.
Data set [29] has as its system Homo sapiens. Description: AUC (0 to infinity) in healthy human assessed as fold change in presence of casopitant 120 mg, po once daily administered for 3 days. The conditions noted are these: in vivo, 72 h. Type of data set: ADME, organism-based, Plasma.
For data set [30], the system named is Homo sapiens. The experiment in a line: AUC (0 to infinity) in healthy human assessed as fold change in presence of casopitant 120 mg, po once daily administered for 14 days. Format: ADME, organism-based, Plasma. The settings on record: in vivo, 336 h.
Data set [31] deals with Homo sapiens. The experiment in a line: AUC (0 to infinity) in healthy human assessed as fold change in presence of casopitant 30 mg, po once daily administered for 3 days. Type of data set: ADME, organism-based, Plasma. The conditions noted are these: in vivo, 72 h.
Data set [32] relates to Homo sapiens. Description: AUC (0 to infinity) in healthy human assessed as fold change in presence of casopitant 30 mg, po once daily administered for 14 days. Format: ADME, organism-based, Plasma. The settings on record: in vivo, 336 h.

T1 sequence (P08684 whole entry): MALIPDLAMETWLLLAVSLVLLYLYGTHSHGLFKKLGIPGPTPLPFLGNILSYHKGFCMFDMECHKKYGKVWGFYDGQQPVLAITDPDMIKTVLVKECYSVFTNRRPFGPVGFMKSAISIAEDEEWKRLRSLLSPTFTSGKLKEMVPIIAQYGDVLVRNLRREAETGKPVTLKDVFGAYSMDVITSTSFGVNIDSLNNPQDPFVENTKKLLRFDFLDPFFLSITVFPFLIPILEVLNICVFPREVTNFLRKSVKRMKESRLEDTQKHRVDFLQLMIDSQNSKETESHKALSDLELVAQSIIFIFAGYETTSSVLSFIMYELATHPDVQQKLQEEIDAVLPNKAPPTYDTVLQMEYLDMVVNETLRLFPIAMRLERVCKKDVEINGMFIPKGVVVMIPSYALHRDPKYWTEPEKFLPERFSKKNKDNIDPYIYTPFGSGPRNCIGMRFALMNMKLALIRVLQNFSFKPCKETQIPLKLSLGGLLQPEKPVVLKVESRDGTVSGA
Sequence of CYP3A4 (P08684 whole entry): as above

On to `CC(=O)N1CCN([C@H]2CCN(C(=O)N(C)[C@H](C)c3cc(C(F)(F)F)cc(C(F)(F)F)c3)[C@@H](c3ccc(F)cc3C)C2)CC1` [CASOPITANT], for which the AUC(0-t) in [1] turned out to be 2590 ng·h/mL; in data set [6], 6570 ng·h/mL; in [12], 31200 ng·h/mL; in [16], 273 ng·h/mL. In addition, the Tmax in data set [2] worked out at 2 h; in [4], 1 h; in data set [10] it was 1 h; in data set [13], 1.25 h. Also, the Drug metabolism entry in data set [3] and in data set [20] was “metabolite_detected” each time. For the same compound, the half-life is 19.2 h in [5] and 6.45 h in [23]. Moreover, the Cmax came out at 93.2 ng/mL in data set [7], 1250 ng/mL in data set [9], 457 ng/mL in [24] and 847 ng/mL in [25]. In addition, the Vd in data set [8] stood at 2.58 L/kg. In [11], this compound displayed a pKa of 6.3. In data set [14], this compound had a log partition coefficient (logP) of 5.6. Besides, the “fold change (FC)” value came out at 0.11 in data set [15], 12.1 in data set [22], 0.04 in data set [26] and 2.71 in data set [27]. Moreover, the fraction unbound in [17] worked out at 1; in data set [18], 0.005. This compound also came in with a CLint in data set [19] of 25 µL/min/mg. For the same compound, the KI in data set [21] came to 3.1 µM. For the same compound, the Fm in data set [28] was 1.

Regarding `Cc1ncc2n1-c1ccc(Cl)cc1C(c1ccccc1F)=NC2` [MIDAZOLAM], the “fold change (FC)” value is given as 2.67 in data set [29], 3.49 in [30], 2.02 in data set [31] and 1.76 in data set [32].

Turning to `COC(=O)C1=C(C)NC(C)=C(C(=O)OC)C1c1ccccc1[N+](=O)[O-]` [NIFEDIPINE], the “fold change (FC)” value in data set [29] stood at 1.77; in data set [30], 1.42; in data set [31], 1.56; in [32], 1.61.
